Here are results for 3 compounds from ChEMBL document CHEMBL3526081 (Drug Metab Dispos, 2011).

One data set deals with Liver microsome. The data set is described as follows: Drug level in human liver microsomes treated with 100 uM cinobufagin at 37 degC after 30 mins by UFLC-ESI-MS analysis in presence of NADPH-generating system. The format is ADME. Conditions: 0.5 h. The essentials: (§1)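 Liver microsomes (0.3 mg protein/ml) incubated with 100 µM substrate at 37°C for 30 min, in 100 mM potassium phosphate pH 7.4 with NADPH-generating system (1 mM NADP+, 10 mM glucose 6-phosphate, 1 unit/ml G6PDH, 4 mM MgCl2). Acetonitrile ≤1% final. Stopped with ice-cold acetonitrile and centrifuged. Metabolites identified by UFLC-ESI-MS and quantified by UFLC-DAD at 294 nm against authentic standard curves.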

The next data set has as its target T1, Cytochrome P450 1A2 (Homo sapiens, UniProt P05177).
T1 sequence (P05177 whole entry): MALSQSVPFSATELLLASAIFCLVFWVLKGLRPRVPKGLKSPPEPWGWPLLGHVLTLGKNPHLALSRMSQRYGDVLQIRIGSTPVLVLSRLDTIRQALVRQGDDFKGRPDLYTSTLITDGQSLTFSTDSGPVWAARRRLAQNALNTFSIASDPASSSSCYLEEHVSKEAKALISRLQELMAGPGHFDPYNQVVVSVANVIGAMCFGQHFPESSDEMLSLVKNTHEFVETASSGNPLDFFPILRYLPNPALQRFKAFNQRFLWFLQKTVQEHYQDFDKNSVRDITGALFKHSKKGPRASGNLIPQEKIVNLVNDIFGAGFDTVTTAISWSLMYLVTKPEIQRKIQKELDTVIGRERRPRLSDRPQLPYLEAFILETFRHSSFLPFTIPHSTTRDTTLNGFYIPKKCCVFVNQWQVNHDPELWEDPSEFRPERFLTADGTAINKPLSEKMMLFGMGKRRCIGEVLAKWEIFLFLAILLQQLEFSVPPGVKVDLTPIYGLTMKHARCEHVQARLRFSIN
The data set is described as follows: Drug level in human recombinant CYP1A2 expressed in insect cells coexpressing NADPH-P450 reductase measured per pmol of enzyme treated with 50 uM cinobufagin at 37 degC after 30 mins by UFLC-DAD-ESI-MS analysis. Conditions: 0.5 h.

Data set [1] can be described thus: Drug level in Colony-bred Chinese Bama minipig liver microsomes treated with 100 uM cinobufagin at 37 degC after 30 mins by UFLC-ESI-MS analysis in presence of NADPH-generating system. The format is ADME, Sus scrofa. Conditions: pig, 0.5 h. The essentials: as §1
Data set [2] can be described thus: Cytotoxicity against human Bel7402 cells assessed as againsthibition of cell growth after 72 hrs. The data set is classed as cell-based. The conditions noted are these: Bel-7402, 72 h. The essentials: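 Bel-7402 hepatoma cells grown in RPMI 1640 with 10% FBS and 1% penicillin/streptomycin, trypsinised, seeded and exposed to serial dilutions for 72 h at 37°C.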

The target in a further data set is T2, Cytochrome P450 2B6 (Homo sapiens, UniProt P20813).
T2 sequence (P20813 whole entry): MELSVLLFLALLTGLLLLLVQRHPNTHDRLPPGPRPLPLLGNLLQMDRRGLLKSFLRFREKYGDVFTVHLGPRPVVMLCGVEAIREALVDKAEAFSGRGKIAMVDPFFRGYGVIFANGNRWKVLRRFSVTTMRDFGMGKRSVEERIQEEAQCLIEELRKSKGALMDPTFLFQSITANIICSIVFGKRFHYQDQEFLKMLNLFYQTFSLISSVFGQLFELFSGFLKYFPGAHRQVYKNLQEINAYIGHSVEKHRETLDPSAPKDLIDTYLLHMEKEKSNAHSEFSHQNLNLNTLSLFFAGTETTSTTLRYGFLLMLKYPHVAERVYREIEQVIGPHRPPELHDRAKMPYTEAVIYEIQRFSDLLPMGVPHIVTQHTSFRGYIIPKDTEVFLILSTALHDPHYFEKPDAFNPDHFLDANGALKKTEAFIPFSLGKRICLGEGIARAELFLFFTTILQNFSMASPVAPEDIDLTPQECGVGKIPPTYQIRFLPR
The data set is described as follows: Drug level in human recombinant CYP2B6 expressed in insect cells coexpressing NADPH-P450 reductase measured per pmol of enzyme treated with 50 uM cinobufagin at 37 degC after 30 mins by UFLC-DAD-ESI-MS analysis. Conditions: 0.5 h.

For another data set, the target named is Cytochrome P450 3A4 (Homo sapiens, UniProt P08684). The data set is described as follows: Drug level in human recombinant CYP3A4 expressed in insect cells coexpressing NADPH-P450 reductase measured per pmol of enzyme treated with 50 uM cinobufagin at 37 degC after 30 mins by UFLC-DAD-ESI-MS analysis. Conditions: 0.5 h.
Sequence of Cytochrome P450 3A4 (P08684 whole entry): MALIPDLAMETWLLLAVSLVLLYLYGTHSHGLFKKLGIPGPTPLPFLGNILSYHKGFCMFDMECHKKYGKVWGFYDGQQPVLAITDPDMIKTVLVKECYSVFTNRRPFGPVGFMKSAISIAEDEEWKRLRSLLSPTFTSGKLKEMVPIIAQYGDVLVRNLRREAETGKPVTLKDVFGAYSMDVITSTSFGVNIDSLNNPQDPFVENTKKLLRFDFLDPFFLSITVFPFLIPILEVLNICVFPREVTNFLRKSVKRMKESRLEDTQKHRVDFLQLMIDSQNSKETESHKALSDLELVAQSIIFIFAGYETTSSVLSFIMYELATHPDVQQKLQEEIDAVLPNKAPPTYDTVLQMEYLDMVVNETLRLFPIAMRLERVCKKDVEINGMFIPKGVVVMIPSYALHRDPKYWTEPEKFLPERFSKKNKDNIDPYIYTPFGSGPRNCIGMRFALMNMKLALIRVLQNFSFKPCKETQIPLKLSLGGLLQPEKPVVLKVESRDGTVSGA
For the next data set, the target named is T3, Cytochrome P450 2A6 (Homo sapiens, UniProt P11509).
T3 sequence (P11509 whole entry): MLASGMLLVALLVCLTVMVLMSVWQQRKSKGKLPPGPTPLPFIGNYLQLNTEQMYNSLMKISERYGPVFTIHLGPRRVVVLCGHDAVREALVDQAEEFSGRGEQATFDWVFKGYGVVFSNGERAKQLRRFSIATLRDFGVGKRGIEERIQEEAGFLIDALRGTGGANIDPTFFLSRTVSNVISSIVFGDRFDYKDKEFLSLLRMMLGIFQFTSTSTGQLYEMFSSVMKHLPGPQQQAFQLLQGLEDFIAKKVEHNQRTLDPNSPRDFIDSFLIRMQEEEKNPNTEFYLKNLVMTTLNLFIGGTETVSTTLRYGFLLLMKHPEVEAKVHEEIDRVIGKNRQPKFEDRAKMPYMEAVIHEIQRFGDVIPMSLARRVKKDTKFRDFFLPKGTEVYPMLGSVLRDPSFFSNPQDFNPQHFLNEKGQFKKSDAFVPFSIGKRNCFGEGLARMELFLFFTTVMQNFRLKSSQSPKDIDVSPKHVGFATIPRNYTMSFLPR
The data set is described as follows: Drug level in human recombinant CYP2A6 expressed in insect cells coexpressing NADPH-P450 reductase measured per pmol of enzyme treated with 50 uM cinobufagin at 37 degC after 30 mins by UFLC-DAD-ESI-MS analysis. The conditions noted are these: 0.5 h.

pIC50: −log10 of the molar value.

For the compound `CC(=O)O[C@H]1[C@H]2O[C@]23[C@@H]2CC[C@@H]4C[C@@H](O)C[C@H](O)[C@]4(C)[C@H]2CC[C@]3(C)[C@H]1c1ccc(=O)oc1`, the Drug metabolism entry was “metabolite_detected” in the data set on Liver microsome; less than 0.01 pmol/min at Cytochrome P450 1A2; “metabolite_detected” in data set [1]; less than 0.01 pmol/min at Cytochrome P450 2B6; 14.01 pmol/min at Cytochrome P450 3A4; less than 0.01 pmol/min at Cytochrome P450 2A6. Further, the pIC50 in data set [2] is 6.43.

Turning to `CC(=O)O[C@H]1[C@H]2O[C@]23[C@@H]2CC[C@@H]4C[C@@H](O)CC[C@]4(C)[C@H]2CC[C@]3(C)[C@H]1c1ccc(=O)oc1` [CINOBUFAGIN], the pIC50 in data set [2] is 7.31.

On to `CC(=O)O[C@H]1[C@H]2O[C@]23[C@@H]2CC[C@]4(O)C[C@@H](O)CC[C@]4(C)[C@H]2CC[C@]3(C)[C@H]1c1ccc(=O)oc1` [CINOBUFOTALIN], for which the Drug metabolism entry in the data set on Liver microsome is listed as “metabolite_detected”; at Cytochrome P450 1A2, less than 0.01 pmol/min; in data set [1] it was “metabolite_detected”; on Cytochrome P450 2B6 it was less than 0.01 pmol/min; on Cytochrome P450 3A4, 26.02 pmol/min; at Cytochrome P450 2A6, less than 0.01 pmol/min. In addition, the pIC50 in data set [2] was 5.06.
